Assay results published in ChEMBL document CHEMBL1127561, “Novel spirosuccinimide aldose reductase inhibitors derived from isoquinoline-1,3-diones: 2-[(4-bromo-2-fluorophenyl)methyl]-6- fluorospiro[isoquinoline-4(1H),3'-pyrrolidine]-1,2',3,5'(2H)-tetrone and congeners. 1” (J Med Chem, 1994).

Tests used:
[1] = target: Aldo-keto reductase family 1 member B1 (Bos taurus, UniProt P16116); experiment: In vitro inhibition of aldose reductase activity in a partially purified bovine lens preparation
Rattus norvegicus [2] = experiment: Percentage Inhibition of galactitol accumulation in the sciatic nerve of rats fed with the dose of 25.6 mg/kg/day; assay type: functional
Summary of the method: (§1)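 Male Sprague-Dawley rats (70-90 g), six per group, fed 20% galactose chow with compound in the diet for 4 days; glucose-fed controls. After a 3-h fast, lens or sciatic nerve galactitol was measured as nmol/mg wet weight. Percent inhibition vs galactose-fed controls, mean ± SEM; ANOVA with Dunnett's test.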

Rattus norvegicus [3] = experiment: Percentage Inhibition of galactitol accumulation in the sciatic nerve of rats fed with the dose of 3.0 mg/kg/day (values are mean of six animals); assay type: functional; summary of the method: as §1
[4] = target: Aldo-keto reductase family 1 member B1 (Bos taurus) (UniProt P16116); experiment: Inhibition of aldose reductase activity in a partially purified bovine lens preparation at 10e-7 M
Summary of the method: (§2)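 Partially purified bovine lens aldose reductase (ammonium sulfate fractionation). NADPH oxidation read at 340 nm, 37 °C, in 30 mM sodium phosphate pH 6.2, 0.2 M LiSO4, […], 1% DMSO. Enzyme was preincubated with inhibitor for 5 min, then the reaction was started with 5 mM DL-glyceraldehyde. Duplicates; IC50 from linear regression of log concentration vs percent inhibition.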

[5] = Log P value by using Octanol / pH 7.4 buffer; assay type: physicochemical
Summary of the method: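 Partition measured between octanol and pH 7.4 buffer.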

Rattus norvegicus [6] = experiment: Percentage Inhibition of galactitol accumulation in the lens of rats fed with the dose of 1.0 mg/kg/day; assay type: functional; details: Lens of camera-type eye; summary of the method: as §1
Rattus norvegicus [7] = experiment: Percentage Inhibition of galactitol accumulation in the lens of rats fed with the dose of 3.0 mg/kg/day; assay type: functional; details: Lens of camera-type eye; summary of the method: as §1
[8] = target: Aldo-keto reductase family 1 member B1 (Bos taurus) (UniProt P16116); experiment: Inhibition of aldose reductase activity in a partially purified bovine lens preparation at 4*10e-8 M; summary of the method: as §2
Rattus norvegicus [9] = experiment: Percentage Inhibition of galactitol accumulation in the sciatic nerve of rats fed with the dose of 1.0 mg/kg/day; assay type: functional; summary of the method: as §1
Rattus norvegicus [10] = experiment: Percentage Inhibition of galactitol accumulation in the lens of rats fed with the dose of 1.1 mg/kg/day; assay type: functional; details: Lens of camera-type eye; summary of the method: as §1
Rattus norvegicus [11] = experiment: Percentage Inhibition of galactitol accumulation in the sciatic nerve of rats fed with the dose of 1.1 mg/kg/day (values are mean of six animals); assay type: functional; summary of the method: as §1
Rattus norvegicus [12] = experiment: Percentage Inhibition of galactitol accumulation in the sciatic nerve of rats fed with the dose of 0.5 mg/kg/day; assay type: functional; summary of the method: as §1

IC50 [1] [nM]	inhibition [4] [%]	logD [5]	inhibition [8] [%]	SMILES	inhibition in vivo at 25.6 mg/kg/day (Rattus norvegicus [2]) [%]	inhibition in vivo at 3 mg/kg/day (Rattus norvegicus [3]) [%]	inhibition in vivo at 1 mg/kg/day (Rattus norvegicus [6]) [%]	inhibition in vivo at 3 mg/kg/day (Rattus norvegicus [7]) [%]	inhibition in vivo at 1 mg/kg/day (Rattus norvegicus [9]) [%]	inhibition in vivo at 1.1 mg/kg/day (Rattus norvegicus [10]) [%]	inhibition in vivo at 1.1 mg/kg/day (Rattus norvegicus [11]) [%]	inhibition in vivo at 0.5 mg/kg/day (Rattus norvegicus [12]) [%]
37				COc1ccc2c(c1)C(=O)N(Cc1ccc(Br)cc1F)C(=O)C21CC(=O)NC1=O (centres undefined)	88							
	63	0.24	38	CN1C(=O)c2ccccc2C2(CC(=O)NC2=O)C1=O (centres undefined)		66	15	43	37			
22		3.17		O=C1CC2(C(=O)N1)C(=O)N(Cc1nc3cc(C(F)(F)F)ccc3s1)C(=O)c1ccccc12 (centres undefined)						22	100	49
